Columns and labels:
Aldehyde oxidase [1] = biological target: T1, Aldehyde oxidase (Homo sapiens, UniProt Q06278); assay: Substrate activity at aldehyde oxidase in human liver cytosol assessed as mono-oxide metabolite formation at 10 uM measured after 3 hrs in presence of AOX inhibitor hydralazine by UPLC/Q-TOF MS analysis; assay type: ADME, subcellular
T1 sequence (Q06278 whole entry): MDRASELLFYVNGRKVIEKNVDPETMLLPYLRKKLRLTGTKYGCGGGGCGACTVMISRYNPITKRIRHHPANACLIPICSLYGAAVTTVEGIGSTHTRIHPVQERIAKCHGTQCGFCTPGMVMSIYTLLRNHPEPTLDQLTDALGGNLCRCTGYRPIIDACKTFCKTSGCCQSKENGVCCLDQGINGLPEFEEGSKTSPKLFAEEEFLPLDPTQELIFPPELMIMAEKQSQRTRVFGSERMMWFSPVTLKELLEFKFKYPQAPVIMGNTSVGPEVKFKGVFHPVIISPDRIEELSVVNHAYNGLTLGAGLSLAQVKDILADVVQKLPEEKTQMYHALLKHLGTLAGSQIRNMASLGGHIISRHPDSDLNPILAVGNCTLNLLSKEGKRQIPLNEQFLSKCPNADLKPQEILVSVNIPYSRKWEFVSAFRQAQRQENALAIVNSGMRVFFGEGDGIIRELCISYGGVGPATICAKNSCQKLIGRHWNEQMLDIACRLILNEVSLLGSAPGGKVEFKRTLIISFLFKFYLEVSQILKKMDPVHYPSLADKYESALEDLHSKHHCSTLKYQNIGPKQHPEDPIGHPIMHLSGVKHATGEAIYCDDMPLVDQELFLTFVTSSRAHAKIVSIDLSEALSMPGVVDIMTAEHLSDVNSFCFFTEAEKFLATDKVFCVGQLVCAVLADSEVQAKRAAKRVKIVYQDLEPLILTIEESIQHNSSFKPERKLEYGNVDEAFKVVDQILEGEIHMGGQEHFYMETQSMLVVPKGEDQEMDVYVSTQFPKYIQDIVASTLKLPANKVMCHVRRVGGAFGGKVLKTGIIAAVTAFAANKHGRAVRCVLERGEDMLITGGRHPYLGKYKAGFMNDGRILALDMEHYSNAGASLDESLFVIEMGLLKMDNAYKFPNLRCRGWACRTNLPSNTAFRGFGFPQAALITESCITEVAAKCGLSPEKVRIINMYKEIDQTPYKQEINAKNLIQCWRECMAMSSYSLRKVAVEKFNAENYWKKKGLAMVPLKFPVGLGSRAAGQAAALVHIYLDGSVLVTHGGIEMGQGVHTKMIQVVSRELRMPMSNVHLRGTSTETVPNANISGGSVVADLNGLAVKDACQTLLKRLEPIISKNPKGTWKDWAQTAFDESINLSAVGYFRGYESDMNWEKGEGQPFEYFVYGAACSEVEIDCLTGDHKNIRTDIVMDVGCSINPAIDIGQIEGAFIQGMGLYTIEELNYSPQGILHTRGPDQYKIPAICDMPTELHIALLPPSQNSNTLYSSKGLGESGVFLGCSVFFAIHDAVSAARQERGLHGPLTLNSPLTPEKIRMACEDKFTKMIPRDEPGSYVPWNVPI
How it was run: (§1)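 Human liver cytosol (2 mg/mL final protein) in 100 mM potassium phosphate pH 7.4 with 2 mM MgCl2, 10 μM test compound, 100 μM inhibitor, DMSO 1.1% final. Pre-incubated 3 min at 37°C, started by adding compound, run 3 h at 37°C, stopped with ice-cold acetonitrile. Supernatant analysed by UPLC/Q-TOF MS (positive ESI) for oxidative metabolite peak area. Inhibition ratio taken against no-inhibitor controls; triplicate.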

Aldehyde oxidase [2] = biological target: T1, Aldehyde oxidase; assay: Substrate activity at aldehyde oxidase in human liver cytosol assessed as mono-oxide metabolite formation at 10 uM measured after 3 hrs in presence of AOX inhibitor raloxifene by UPLC/Q-TOF MS analysis; assay type: ADME, subcellular; how it was run: as §1

| Drug metabolism (Aldehyde oxidase [1]) | Drug metabolism (Aldehyde oxidase [2]) | SMILES |
| --- | --- | --- |
| Metabolite_Notdetected | Metabolite_Notdetected | Cc1cc(Nc2ccc(NC(=O)c3ccc(Nc4ccnc5ccccc45)cc3)cc2)nc(N)n1 |
| Metabolite_Notdetected | Metabolite_Notdetected | Cl.Cl.Fc1cc(-c2cccc3ncc(-c4cnn(C5CCNCC5)c4)nc23)cc(F)c1CN1CCOCC1 |
| Metabolite_Notdetected | Metabolite_Notdetected | O=C(NCC(=O)N1CCCC1)Nc1ccc2cnccc2c1 |
| Metabolite_Notdetected | Metabolite_Notdetected | Cl.O=C(Nc1ccccc1-c1cn2c(CN3CCNCC3)csc2n1)c1cnc2ccccc2n1 |
| Metabolite_Notdetected | Metabolite_Notdetected | O=C(c1cncc(Br)c1)N1CCC(N2CCCC2)CC1 |
| Metabolite_Notdetected | Metabolite_Notdetected | N#C/C(=C\c1ccc(-c2cc(Cl)ccc2Cl)o1)C(=O)Nc1cccc2ncccc12 |

Reference: ChEMBL document CHEMBL4613262, “Revisiting Aldehyde Oxidase Mediated Metabolism in Drug-like Molecules: An Improved Computational Model” (J Med Chem, 2020)
